Source: PubChem BioAssay
The list is not random: actives were taken first. Their share in the collection is about 1.2%.
NCF1 inh: blocks human p47phox regulatory protein of NADPH oxidases; p47phox/p22phox peptide binding, fluorescence polarization, 2 h; inhibition, % at 24.7 µM; 0.53% of 220,000 active; AID 1274; P14598;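 active means inhibition above about 30%, limit read from the data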;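 further: 0% = p47phox with labelled peptide and 100% = labelled peptide alone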
Target sequence (P14598 whole entry, looked up): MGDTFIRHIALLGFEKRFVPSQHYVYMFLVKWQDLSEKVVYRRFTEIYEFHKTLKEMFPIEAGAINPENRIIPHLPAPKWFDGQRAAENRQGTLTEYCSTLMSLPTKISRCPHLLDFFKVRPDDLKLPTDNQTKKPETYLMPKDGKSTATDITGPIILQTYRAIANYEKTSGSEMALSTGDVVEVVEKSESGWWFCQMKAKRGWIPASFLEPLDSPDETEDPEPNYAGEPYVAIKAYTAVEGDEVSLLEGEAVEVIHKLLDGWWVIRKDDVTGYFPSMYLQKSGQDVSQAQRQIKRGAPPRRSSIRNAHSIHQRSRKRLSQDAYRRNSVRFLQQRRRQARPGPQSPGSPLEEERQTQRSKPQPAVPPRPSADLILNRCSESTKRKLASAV
PMI act hi M6P: activators of human phosphomannose isomerase at near-saturating mannose 6-phosphate | P34949 | coupled PMI enzyme assay, resazurin fluorescence, 20 min; hits give high values; 1 = untreated enzyme, 0 = substrate-free blank | activation factor at 20 µM | 0.34% of 190,000 active | AID 1216;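 active means activation factor of 2 or more at 20 µM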
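Material: human phosphomannose isomerase with PGI, G6PDH, diaphorase coupling enzymes / Reagent: Man-6-P substrate 1.0 mM / Dosing: single compound dose of 20 µM, 1% DMSO final / Incubation: enzyme reaction with compound 20 min at room temperature / Signal: resorufin fluorescence (Ex 544/Em 590 nm) from resazurin via diaphorase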
PMI activator: increases human mannose-6-phosphate isomerase activity; purified human PMI, coupled resazurin fluorescence, 20 min; hits give high values; 1 = vehicle control, 0 substrate-free wells; 0.005% of 190,000 active; activation factor at 20 µM;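 active means activation factor of 2 or more at 20 µM, relative to plate controls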
DTT redox prof: compounds producing H2O2 with reducing agent – biochemical, NIH compound library profiling, artefact control for MLSCN library redox annotation, primary screen. 0.03% of 200,000 active. activation, % at 10 µM. DTT-dependent redox cycling H2O2, phenol red/HRP absorbance; 100% = 100 µM peroxide control, 0% = buffer. AID 878;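 active means activation of at least 50% relative to the plate's high and low controls in the primary single-dose screen; inactive means activation below 50%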;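 further: compound incubated with DTT at 0.8 mM final as the reducing agent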
Diaph act CS: activates diaphorase or chemically reduces, flagging diaphorase assay artifacts. activation factor at 20 µM. AID 1229. 0.005% of 190,000 active. Diaphorase/resazurin coupled assay, resorufin fluorescence, 16 min; hits give high values; 1 = vehicle wells, 0 = NADH-free wells;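 active means diaphorase activity raised at least twofold by the compound at 20 µM; inactive means activation factor below 2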
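Material: bacterial diaphorase enzyme (C. kluyveri); amount: enzyme 0.07 U/mL final; reagent: NADH substrate 0.114 mM plus resazurin dye 0.1 mM, final; doses: single compound dose of 20 µM, 1% DMSO final; timing: 16 min enzyme reaction, ambient temperature; measured by: fluorescence of resorufin, 544 nm excitation, 590 nm emission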
HMGR II inh: blocks class II HMG-CoA reductase of Enterococcus faecalis. 0.41% of 190,000 active. inhibition, % at 10 µM. AID 1066. purified E. faecalis HMGR, NADPH absorbance 340 nm kinetic;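 active means inhibition above a set limit, the median over all tested compounds plus 3 SD, cut at about 9.5% in these data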;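 further: enzyme runs in reverse so mevalonate oxidation gives rising NADPH absorbance; 0% = complete reaction with DMSO and 100% = background rate lacking mevalonate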
Numbers without * were called inactive; . = no result shown; + = active, no number; ! = a repeat was not active.

SMILES	NCF1 inh	PMI act hi M6P	PMI activator	DTT redox prof	Diaph act CS	HMGR II inh
O=[N+]([O-])c1ccc(N/N=C/c2ccc(O)c(O)c2O)c(S(=O)(=O)N2CCOCC2)c1	-14.6	0.2	0.2	0.5	0.1	21.8*
CN1C(=O)c2oc3ccccc3c(=O)c2C1c1ccncc1 (stereo not given)	.	2.3*	1.6	.	0.9	.
Cc1cccc(S(=O)(=O)c2c(C)cc(C)nc2Cl)c1	-8.7	1	1	-0.9	1	5.0
CCc1ccc(NC(=O)CCc2nc3ccccc3[nH]2)cc1	-3.0	0.9	0.9	0.0	0.9	-4.3
O=C(c1ccc(Cl)cc1)c1oc2ccccc2c1CS(=O)c1ccccc1 (stereo not given)	-4.0	2.2*	1.3	-5.1	1	-2.6
CCOc1cc(N2CCOCC2)c(OCC)cc1NC(=O)c1cc(-c2ccco2)nc2ccccc12	30.2*	0.8	0.9	-2.2	0.8	1.5
Cc1[nH]c2ccccc2c1/C=N/NC(=O)CNC(=O)c1ccco1	0.0	.	.	.	.	.
O=C(c1ccco1)N1CCN(Cc2cn[nH]c2-c2cccc3ccccc23)CC1	-6.1	.	.	.	.	.
CCc1ccccc1N1CSC2=C(C#N)C(c3cc(OC)c(OC)cc3OC)CC(=O)N2C1 (stereo not given)	31.3*	0.9	0.5	3.5	0.5	-5.2
C/C(=N\NC(=O)c1ccc(F)cc1)c1ccc(N2CCOCC2)cc1	-1.6	1	1	-1.2	0.9	-1.1
Cc1ccc(Cl)cc1NC(=O)COC(=O)C1CCCC1	-4.4	1	0.9	-2.5	0.9	2.6
O=C(O)c1ccc(N/N=C/c2cccc(F)c2)cc1	-2.1	2.9*	1.9	0.5	1	-5.1
COc1cc(/C=C2\SC(=S)N(N(C)c3ccccc3)C2=O)ccc1O	-176.8	.	.	.	.	.
O=C1c2ccccc2NC(c2ccc(Cl)cc2Cl)N1O (stereo not given)	-14.6	1.3	1.3	-4.8	0.9	15.2*
Cc1cc(NC(=O)c2coc(=O)c(Br)c2)ccc1C(C)C	37.5*	.	.	.	.	.
COc1ccc(NC(=O)C(CC(=O)O)C(C)c2ccccc2)cc1 (stereo not given)	-40.7	1.1	1	-1.5	1.1	-6.8
CCCCN(CCCC)C(=O)C[n+]1cccc(/C=N/O)c1	-22.1	1.1	1.1	-1.6	0.8	-1.3
CC(C)OC(=O)NCCOC(=O)Nc1cccc(Cl)c1	-9.5	0.9	0.9	1.0	0.8	-0.2
CCOC(=O)c1sc(N)c(C(N)=O)c1C	30.1*	1	0.4	-0.1	1	-0.8
Cc1cc(C)c2cc3c(N)c(C(=O)N4CCc5ccccc5C4)sc3nc2c1	-38.9	0.9	0.9	2.4	0.9	-3.1
O=C1CCC2(CC1)NC(=O)N(c1ccccc1)N2	-2.0	2.6*	1.7	-0.7	0.8	-6.8
Cc1nn(C)c(C)c1C1Nc2ccccc2C(=O)N1O (stereo not given)	-9.2	2*	1.8	-3.1	1.1	-2.7
O=C(CC(C(=O)N1CCc2ccccc21)n1ccnc1)N1CCc2ccccc2C1 (stereo not given)	-10.0	0.7	0.9	2.3	0.8	-2.7
O=C(Cc1cccs1)N(Cc1ccco1)C1(C(=O)NC2CCCCC2)CCCCC1	42.8*	1	1	0.2	1.1	0.2
CCOc1ccc(CN2CCN(Cc3cc4ccccc4[nH]3)CC2CCO)cc1 (stereo not given)	-18.6	0.8	0.8	0.3	0.8	13.8*
SMILES	NCF1 inh	PMI act hi M6P	PMI activator	DTT redox prof	Diaph act CS	HMGR II inh
CCOc1cc(CNCCc2ccc(S(N)(=O)=O)cc2)cc(Cl)c1OCc1ccccc1	78.8*	0.9	0.9	-3.9	0.9	-2.4
C[C@@H](NC(=O)c1coc(=O)c(Br)c1)c1ccccc1	-14.9	1	1	0.0	1	-6.6
COc1ccc([N+](=O)[O-])cc1NC(=O)c1cccs1	4.4	1	0.9	-1.9	1	-0.9
CCCCCCCCCCCCCCCC[n+]1cccc(C(=O)N(CC)CC)c1	107.5*	1.1	1	-0.2	2*	-3.8
CC(=O)Nc1cccc(NC(=O)CSc2nnnn2-c2ccc3c(c2)OCO3)c1	-9.0	.	.	.	.	.
Nc1cc([N+](=O)[O-])ccc1O	1.6	0.8	0.8	-0.3	0.9	-5.5
Cc1ccc2nc(-c3sc4nc(C)ccc4c3N)[nH]c2c1	-10.4	1	1.1	0.3	0.9	26.4*
Cc1noc(C)c1COC(=O)c1ccc(N(C)C)cc1	-11.2	1.1	1.1	-1.1	1	-2.7
C1CCC(C(CC2CCCCN2)C2CCCCC2)CC1 (stereo not given)	-6.1	1.1	1	1.1	1	10.3*
C=CCOc1ccc2cccc(/C=N/NC(=O)c3cc4cc([N+](=O)[O-])ccc4s3)c2c1	41.2*	1	0.9	-5.3	1.1	4.3
CS(=O)(=O)N1CCN(c2ccc(NC(=O)c3cccnc3Cl)cc2)CC1	12.2	1	1.1	-0.2	1.1	0.8
CCN(CCO)c1ncnc2c1sc1nc(CC(C)C)c3c(c12)CC(C)(C)OC3	-10.0	0.9	0.8	-4.1	0.7	9.7*
COCc1cc(C)nc2sc(C(=O)N3CCN(c4ccccc4)CC3)c(N)c12	-20.0	0.9	1	-1.3	0.8	4.2
CN(C)/C=C(/C(=O)c1ccc(Cl)cc1Cl)S(=O)(=O)c1ccc(Cl)cc1	-4.1	0.8	1	1.2	0.8	-8.1
CC1(C)Cc2nc3sc(C(=O)O)c(N)c3cc2CS1	-12.7	2.4*	1.7	-0.7	0.7	2.5
Cc1ccccc1-c1cc2c(nn1)-c1ccccc1C2=O	-6.5	2.5*	2*	0.3	0.4	6.2
COc1ccc2[nH]c3c(Cl)ncnc3c2c1	2.7	1	0.9	0.1	0.9	-2.2
COc1ccc(NS(=O)(=O)c2cc(NC(=O)c3cccnc3Cl)ccc2N2CCCC2)cc1	+	.	.	.	.	.
Cc1ccc(Cl)cc1NC(=O)COC(=O)C12CC3CC(CC(C3)C1)C2	-15.0	0.9	0.8	0.0	0.8	14.0*!
Cc1noc(C)c1COC(=O)Cc1ccc(Cl)c(Cl)c1	+	1	0.9	0.0	0.9	-5.4
COc1ccc(/C=C(/C#N)C(=O)Nc2cc(C)ccc2C)cc1C(=O)O	163.3*	1.1	1.1	1.7	1.1	-2.4
O=C(Nc1ccc(N2CCCCC2)cc1)c1cccnc1Cl	57.1*	0.9	0.9	-0.3	0.9	1.6
C=CCN1CC2(c3ccccc3)CN(CC=C)CC(c3ccccc3)(C1)C2=O	5.1	1	1	1.0	0.9	-0.3
C[n+]1nc(Nc2cccc(F)c2)sc1-c1ccc(C(=O)O)cc1	5.1	.	.	.	.	.
NC(=O)CC1C(=O)N(c2ccc(F)cc2)C(=O)N1NC(=O)CCc1ccccc1 (stereo not given)	-0.1	0.9	0.9	0.4	0.9	-10.3
Cn1c(SCC(=O)N2CCCC2=O)nnc1-c1ccccc1F	0.9	1	1.1	-0.2	0.9	18.9*
